# Only some compounds are listed: those with a hit (about 4% of all), similar ones and a draw of the others.
# WT yeast gro inh: growth inhibition of WT yeast, mitochondrial fusion screen; inhibition, % at 10 µM; 190,000 compounds, 2.1% hits; mitochondrial fusion phenotypic screen, WT strain; in the data active means inhibition above about 58%; tested in S. cerevisiae
# bCat nuc transl: beta-catenin nuclear translocation modulation; HeLa beta-catenin nuclear translocation, immunofluorescence imaging; AID 1665; 190,000 compounds, 0.3% hits; nuclear translocation activity, % at 5 µM;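 active means nuclear translocation activity above 50% at 5 µM, with a well cell count of 50 or more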;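 further: per-cell ratio of nuclear to cytoplasmic median beta-catenin stain intensity; plate controls were DMSO negative control for no effect and GSK-3 inhibitor IX positive control for full effect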
#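 Read-out: Nuclear/cytoplasmic beta-catenin signal ratio, % activation | Assay system: Human HeLa cell line | Times: 24 h compound exposure at 37°C, 5% CO2 | Signal: Fluorescence imaging of beta-catenin antibody stain plus DAPI | Dosing: 5 µM primary, 0.02–20 µM confirmation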
# Pf gamet viab: inhibitors of late stage P. falciparum gametocyte viability; P. falciparum stage V gametocytes, ATP luminescence, 24 h; 150,000 compounds, 0.065% hits; AID 743093; inhibition, % at 10.9 µM;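 active means inhibition above the mean plus 3 SD of compounds within the control limits, set per campaign, cut at about 38% in these data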;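 further: 0% = DMSO wells and 100% = medium only without gametocytes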
# MT stabilize HCS: microtubule stabilizers in HeLa cells; HeLa tubulin immunostaining HCS, 24 h; share of cells brighter than vehicle mean+2SD; % tubulin-high responders, % at 10 µM; 200,000 compounds, 0.83% hits; AID 2205;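 active means plate Z-score above 3 for both tubulin-high and condensed-nucleus cell shares, with cell loss under 80%, at 10 µM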;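 further: anti alpha tubulin signal scored within the nucleus-defined area of each cell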
# KCC2 mod: KCC2 (human) Cl- transport modulation; B-score of Tl+ flux slope (higher = more flux/activation; lower = inhibition) at 10 µM; Q9H2X9; 190,000 compounds, 2.2% hits; KCC2 cells, thallium flux FluoZin-2 fluorescence;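 active means thallium flux slope and its plate-corrected score both differing from the plate sample mean at a set confidence after two filtering rounds, in either direction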;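 further: slope of fluorescence scaled to starting intensity during 10 to 20 s after thallium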
# * hit, by the source's call; . = no result given.
SMILES,WT yeast gro inh,bCat nuc transl,Pf gamet viab,MT stabilize HCS,KCC2 mod
COc1ccc(-c2cc3nc(C)cc(N4CC(C)CC(C)C4)n3n2)cc1 (stereo not given),70*,-5,-37,2,0.39
COC(=O)c1nnn(-c2ccsc2C(=O)OC)c1C(=O)OC,-8,2,27,4,-1.5
CCSc1ccc([C@@H]2[C@@H]3C(=O)N(CC)C(=O)[C@@H]3[C@]3(C(=O)OC)CCCN23)cc1,.,.,-25,.,.
CN(C)CCCN(C(=O)CCc1ccccc1)c1nc2c(F)cccc2s1,60*,1,12,4,-0.4
CC(C)n1nc(C(=O)N2CCN(S(=O)(=O)c3cccs3)CC2)c2ccccc2c1=O,.,1,11,.,-1.1
O=C(Nc1nc2c(s1)CCCC2)c1cccnc1,15,0,.,4,-0.2
COc1cc2cc(CCCOC(=O)c3ccc(C(F)(F)F)cc3)oc(=O)c2cc1OC,.,.,-29,.,.
Cc1ccc2nc(N(CCCN(C)C)C(=O)c3ccco3)sc2c1,1,-1,-8,3,-0.15
CCc1cc2cc(C)cc(C)c2nc1SCC(=O)NNC(=O)c1ccco1,-3,2,.,3,1.9
O=C1c2ccccc2CCC12N=NCC2c1ccc(Cl)cc1 (stereo not given),6,1,1,3,0.17
O=C1CC(c2ccccc2)CC(O)=C1C=NCCN1CCN(Cc2ccccc2)CC1 (stereo not given),.,-3,-15,.,-0.27
C(=C\c1ccccc1)/C=N/Nc1nc2ccccc2[nH]1,53,21,5,13*,-0.28
COC(=O)c1c(NC(=O)c2ccccc2)sc(Cc2ccccc2)c1C,68*,-1,-2,3,.
CC12CC3(C)CC(C)(C1)CC(C(=O)NC(=S)NC(C)(C)C)(C2)C3,70*,1,8,4,-0.74
O=C(COc1ncnc2ccccc12)NCC1CCCO1 (stereo not given),-6,-7,17,3,1.1
CCCCC(=O)NC(c1ccc([N+](=O)[O-])cc1)c1c(O)ccc2ccccc12 (stereo not given),82*,-1,-17,4,-0.5
O=C1C(Cl)=C(NC2CCCCC2)C(=O)N1Cc1ccccc1,70*,2,0,2,0.98
CCCn1c(O)c(N=NC(=O)c2ccco2)c2ccccc21,46,.,21,7,18*
C=CCn1c(O)c(N=NC(=O)CNC(=O)c2ccco2)c2ccccc21,-11,-1,10,12*,-0.14
c1ccc(-c2cc(-c3nc4ccccc4[nH]3)c3ccccc3n2)cc1,60*,4,.,4,-1
Fc1ccc(NC(=S)Nc2ccc3nccnc3c2)cc1,-38,0,1,2,-0.0099
Cc1c(C(=O)N2CCN(c3ccc(C(F)(F)F)cn3)CC2)oc2ccccc12,71*,.,15,1,0.75
COc1ccc(-c2cc(C(=O)N3CCc4ccccc4C3)no2)cc1,31,-4,-14,1,-1.9
Cc1cccc2sc(N(CCCN(C)C)C(=O)c3sc4ccccc4c3Cl)nc12,88*,-1,.,6,0.12
O=C(Nc1cccc(NC(=O)c2ccc(-c3ccc(Br)cc3)o2)c1)c1ccccc1,7,-4,4,18*,-0.2
SMILES,WT yeast gro inh,bCat nuc transl,Pf gamet viab,MT stabilize HCS,KCC2 mod
COc1cc(C(=O)Nc2ccc(Br)cc2C(=O)c2cc(OC)c(OC)c(OC)c2)cc(OC)c1OC,4,4,.,34*,.
COC(=O)c1ccc(CSc2nc3ccccc3c(=O)n2Cc2ccco2)o1,2,-2,.,2,-1.3
CCOc1ncccc1C(=O)N1CCN(c2cc(Cl)ccc2C)CC1,11,84*,.,11,0.12
COc1ccccc1C1CN(c2ccc(F)cc2F)N=C1c1cccs1 (stereo not given),79*,.,.,3,-1.3
O=C(O)C[C@@H]1C(=O)O[C@@H]2C(COC(=O)c3cc(O)c(O)c(O)c3)O[C@@H](OC(=O)c3cc(O)c(O)c(O)c3)[C@@H](OC(=O)c3cc(O)c(O)c4c3[C@H]1[C@H](O)C(=O)O4)[C@H]2OC(=O)c1cc(O)c(O)c(O)c1 (stereo not given in full),.,2,.,.,-1.1
CC(=O)n1cc([C@H]2C=C(C(=O)N3CCOCC3)O[C@@H](OCCCCO)C2)c2ccccc21,.,.,-4,.,.
CCSc1nccc(-c2nn(-c3ccc(C)cc3)ccc2=O)n1,7,133*,.,50*,.
CCOC(=O)CN1C(c2ccc(O)cc2)Nc2ccc(Br)cc2C1c1ccccc1 (stereo not given),96*,-2,-12,3,0.49
CCN1c2ccccc2-c2nc3ccccc3n2C1c1cccs1 (stereo not given),64*,1,-15,5,-2
CCN(CC)c1ccc(NC(=O)c2cccc(OC)c2)c(C)c1,-6,.,.,53*,0.87
Cc1cc(C)cc(NC(=S)N(Cc2ccc(Br)cc2)Cc2ccc(C(=O)O)cc2)c1,79*,-1,-5,4,-1.3
COc1cccc(C(C)NC(=S)NCc2ccc(Cl)cc2)c1 (stereo not given),66*,-3,.,2,-1.8
COc1ccc(OC)c(-c2cc(C(=O)N3CCc4ccccc4C3)no2)c1,62*,-2,11,6,-1.3
COc1ccc(N(C(=O)c2ccccc2)S(=O)(=O)c2cccs2)cc1,25,1,-3,6,-0.8
Cn1c(N=Nc2ccccc2)nc2ccccc21,86*,10,6,2,-1.8
O=C(Nc1ccc(SC(F)F)cc1)c1ccc(F)cc1,5,-2,-7,2,0.41
CN(c1ccccc1)S(=O)(=O)c1ccc(NC(=S)NC(=O)C2CC2)cc1,68*,0,-6,3,-0.58
O=C(NC(C(=O)c1ccccc1)N1CCCCC1)c1ccccc1 (stereo not given),2,.,.,4,-0.17
CNc1cc(CS(=O)c2ccccc2)nc(-c2ccccc2)n1 (stereo not given),14,-1,-46,2,.
O=C(CCl)Nc1cc(-c2ccccc2)nn1-c1ccccc1,13,-6,-19,6,0.11
CCOc1ccc(N2CCc3c(C)nc(SC)nc32)cc1,10,125*,.,31*,-0.17
Cc1ccc(NC(=O)C(Nc2cccc(C)c2)c2ccccc2)cc1 (stereo not given),70*,-1,0,2,0.03
CC(=O)Nc1cccc(/C(C)=N/NC(=O)c2ccc3c(c2)OCO3)c1,6,-1,-31,4,.
Cc1ccc2sc(N(CCCN(C)C)C(=O)CN3C(=O)c4ccccc4C3=O)nc2c1C,94*,-3,-5,2,1.6
COc1cc(/C=C/C(=O)OCC(=O)c2c(N)n(C)c(=O)n(C)c2=O)ccc1OCC#N,-4,-1,10,5,-0.3
SMILES,WT yeast gro inh,bCat nuc transl,Pf gamet viab,MT stabilize HCS,KCC2 mod
Cc1ccccc1C(=O)Oc1ccc(-c2csnn2)cc1,.,-2,7,.,0.54
O=C(CCSc1ccc(Cl)cc1)NC1CCCCC1,-15,1,.,2,.
CC1CN(Cc2nnc(-c3ccccc3)o2)CC(C)O1 (stereo not given),4,3,2,2,1.2
Cc1c(NC(=O)c2ccc(-c3ccccc3)cc2)cccc1C(=O)O,.,0,0,.,-1
Cc1ccc2nc(SCC(=O)N3CCOCC3)[nH]c2c1,-10,.,.,1,-0.022
CCCOc1ccc(C2C3=C(CCCC3=O)N(CC(=O)O)C3=C2C(=O)CCC3)cc1OCC,.,.,-14,.,.
O=C(NC(=S)Nc1ccccc1N1CCCCC1)c1ccco1,73*,-1,5,3,20*
CC1CCCN(Cc2ccc(OCc3ccccc3)cc2)C1 (stereo not given),.,.,10,.,.

# Screening results as filed in PubChem.
